Results reported in ChEMBL document CHEMBL5316278, “Chemical Blockage of the Mitochondrial Rhomboid Protease PARL by Novel Ketoamide Inhibitors Reveals Its Role in PINK1/Parkin-Dependent Mitophagy” (J Med Chem, 2023).
Active and inactive are the calls of the source. No cut-off for these calls is given here. *1 amine or outer side, *2 acyl side, *3 side chain or, on linkers, in order; H or OH if unused. Where a SMILES comes first, the peptide text is derived from it. [ ]: non-standard residue; d: D form. The star is where a group is joined. NH(4-phenylbutyl) = c1ccc(CCCCN*)cc1; X1 = C[C@H](N[*:1])C(=O)C(=O)[*:2]

Key:
[1] = molecular target: T1, Presenilin-associated rhomboid-like protein, mitochondrial (Homo sapiens) (UniProt Q9H300); assay: Inhibition of human PARL expressed in human T-REx-293 cells overexpressing PINK1 transfected with HA-Parkin-IRES-GFP assessed as increase in Parkin level in mitochondrial fraction at 5 uM incubated for 22 hrs by immunoblot analysis; type: mitochondria
T1 sequence (whole entry): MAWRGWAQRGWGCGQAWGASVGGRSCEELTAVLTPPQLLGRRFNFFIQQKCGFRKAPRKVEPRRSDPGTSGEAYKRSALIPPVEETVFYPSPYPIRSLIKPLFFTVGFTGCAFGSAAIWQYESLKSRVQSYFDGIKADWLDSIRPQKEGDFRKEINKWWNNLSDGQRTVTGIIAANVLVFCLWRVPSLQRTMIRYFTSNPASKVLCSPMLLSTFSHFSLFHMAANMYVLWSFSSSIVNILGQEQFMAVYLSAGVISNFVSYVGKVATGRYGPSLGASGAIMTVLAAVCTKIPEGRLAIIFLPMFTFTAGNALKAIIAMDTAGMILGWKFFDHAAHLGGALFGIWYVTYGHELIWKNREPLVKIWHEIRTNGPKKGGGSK
In short: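 PINK1-induced HEK293 T-REx cells were transiently transfected with HA-Parkin-IRES-GFP (100 ng per 6-well, linear PEI). They were treated for 22 h, with DMSO, CCCP (10 μM, 3 h) and Antimycin A (30 μM, 3 h) as comparators. Cells were fractionated into cytosolic and mitochondrial fractions and immunoblotted (AIF, β-actin controls); n = 3, unpaired t-test.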

[2] = molecular target: T1, Presenilin-associated rhomboid-like protein, mitochondrial (Homo sapiens); assay: Inhibition of human PARL expressed in human T-REx-293 cells overexpressing PINK1 transfected with mito-mCherry and Parkin-mEGFP assessed as Parkin recruitment in mitochondria at 5 uM incubated for 3 hrs by fluorescence based microscopic analysis
In short: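 PINK1-induced HEK293 T-REx cells on poly-L-lysine slides were co-transfected with mito-mCherry and Parkin-mEGFP using PEI. Nuclei were stained with Hoechst (1 μg/mL) before treatment, and cells were treated for 3 h alongside DMSO, CCCP and Antimycin A. Parkin colocalisation with mitochondria was judged by fluorescence microscopy and line-scan pixel intensity plots.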

[3] = molecular target: T1, Presenilin-associated rhomboid-like protein, mitochondrial (Homo sapiens); assay: Inhibition of human PARL expressed in human Flp-In-T-REx-293 cells overexpressing PINK1 assessed as stabilization of 62 kDa PINK1 by measuring its inner mitochondrial level at 5 uM incubated for 3 hrs followed by proteinase K treatment by immunoblot analysis; type: cell-based
In short: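 PINK1 was induced in HEK293 T-REx cells by doxycycline and treated for 3 h, with DMSO and CCCP as comparators. Mitochondria were isolated at 4 °C in EGTA-free isolation buffer and exposed to proteinase K for 1 h, then PMSF (2.5 mM, 15 min). PINK1 forms were read by immunoblot, with AIF and VDAC as fractionation controls.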

HEK-293T = assay: Disruption of mitochondrial membrane potential in human HEK293T cells at 5 uM incubated for 3 hrs by JC-1 staining method; type: functional, cell-based
[4] = molecular target: T1, Presenilin-associated rhomboid-like protein, mitochondrial (Homo sapiens); assay: Inhibition of human PARL expressed in human Flp-In-T-REx-293 cells overexpressing PINK1 assessed as stabilization of 62 kDa PINK1 at 0.1 to 30 uM incubated for 8 hrs by immunoblot analysis; type: cell-based; details: dose 0.1-30 µM
In short: (§1)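 HEK293 T-REx cells with inducible PINK1 were grown in DMEM with 10% FBS, GlutaMAX, pyruvate, hygromycin and blasticidin. PINK1 was induced with 0.3 μg/mL doxycycline for 24 h. Cells were treated for 8 h, with DMSO and CCCP (10 μM, 3 h) as comparators. Cleaved PINK1 forms were resolved by immunoblot of whole-cell samples.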

[5] = molecular target: T1, Presenilin-associated rhomboid-like protein, mitochondrial (Homo sapiens); assay: Inhibition of human PARL expressed in human Flp-In-T-REx-293 cells overexpressing PINK1 assessed as stabilization of 66 kDa PINK1 at 0.1 to 30 uM incubated for 8 hrs by immunoblot analysis; type: cell-based; details: dose 0.1-30 µM; in short: as §1
[6] = molecular target: T1, Presenilin-associated rhomboid-like protein, mitochondrial (Homo sapiens); assay: Inhibition of human PARL expressed in human HEK293T cells assessed as stabilization of 62 kDa PINK1 at 5 uM incubated for 8 hrs by immunoblot analysis; type: cell-based
In short: (§2)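 Parental HEK293T cells (endogenous PINK1) were treated for 8 h, with DMSO or CCCP as comparators. Mitochondrial membranes were enriched by hypotonic needle lysis, 100,000 × g pelleting and 100 mM Na2CO3 extraction through a sucrose cushion. PINK1 was then read by immunoblot, with VDAC as fractionation control; n = 3, means ± SEM.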

[7] = molecular target: T1, Presenilin-associated rhomboid-like protein, mitochondrial (Homo sapiens); assay: Inhibition of human PARL expressed in human HEK293T cells assessed as stabilization of 66 kDa PINK1 at 5 uM incubated for 8 hrs by immunoblot analysis; type: cell-based; in short: as §2
[8] = molecular target: T1, Presenilin-associated rhomboid-like protein, mitochondrial (Homo sapiens); assay: Inhibition of human PARL expressed in human Flp-In-T-REx-293 cells overexpressing PINK1 assessed as stabilization of 66 kDa PINK1 at outer mitochondrial membrane at 5 uM incubated for 6 hrs followed by proteinase K treatment by immunoblot analysis; type: cell-based
In short: (§3)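 PINK1 was induced in HEK293 T-REx cells (doxycycline 0.3 μg/mL, 24 h), then treated for 6 h. Cells were lysed directly, or mitochondria were isolated by needle lysis and 10,000 × g centrifugation and digested with proteinase K for 30 min, then 2.5 mM PMSF for 15 min. Read-out was immunoblot, with AIF as fractionation control.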

[9] = molecular target: T1, Presenilin-associated rhomboid-like protein, mitochondrial (Homo sapiens); assay: Inhibition of human PARL expressed in human Flp-In-T-REx-293 cells overexpressing PINK1 with OMA1 knockdown assessed as stabilization of 62 kDa PINK1 at 10 uM incubated for 8 hrs by immunoblot analysis; type: cell-based
In short: (§4)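 PINK1-inducible HEK293 T-REx cells were transfected with 20 nM siRNA using RNAiMAX and analysed five days later. PINK1 was induced with doxycycline. Cells were treated for 8 h with 10 μM or DMSO. Read-out was immunoblot, with β-actin as loading control.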

[10] = molecular target: T1, Presenilin-associated rhomboid-like protein, mitochondrial (Homo sapiens); assay: Inhibition of human PARL expressed in human Flp-In-T-REx-293 cells overexpressing PINK1 assessed as stabilization of 53 kDa PINK1 at outer mitochondrial membrane at 5 uM incubated for 6 hrs followed by proteinase K treatment by immunoblot analysis; type: cell-based; in short: as §3
[11] = molecular target: T1, Presenilin-associated rhomboid-like protein, mitochondrial (Homo sapiens); assay: Inhibition of human PARL expressed in human Flp-In-T-REx-293 cells overexpressing PINK1 with OMA1 knockdown assessed as stabilization of 53 kDa PINK1 at 10 uM incubated for 8 hrs by immunoblot analysis; type: cell-based; in short: as §4
[12] = molecular target: T1, Presenilin-associated rhomboid-like protein, mitochondrial (Homo sapiens); assay: Inhibition of human PARL expressed in human Flp-In-T-REx-293 cells overexpressing PINK1 assessed as stabilization of 53 kDa PINK1 at 0.1 to 30 uM incubated for 8 hrs by immunoblot analysis; type: cell-based; details: dose 0.1-30 µM; in short: as §1

Row | SMILES | inhibition [1] | inhibition [2] | inhibition [3] | Activity (HEK-293T) | inhibition [4] | inhibition [5] | inhibition [6] | inhibition [7] | inhibition [8] | inhibition [9] | inhibition [10] | inhibition [11] | inhibition [12]
1 | CCCCCC[C@H]1C(=O)O[C@H](C)[C@H](NC(=O)c2cccc(NC=O)c2O)C(=O)O[C@@H](C)[C@@H]1OC(=O)CC(C)C | Active | inactive |  |  |  |  |  |  |  |  |  |  | 
2 | N#CC(C#N)=NNc1cccc(Cl)c1 | Active |  | inactive | Active |  |  |  |  |  |  |  |  | 
3 | CC(=O)N[C@@H](C)C(=O)N[C@H](C(=O)N[C@@H](Cc1ccccc1)C(=O)N[C@@H](CC(C)C)C(=O)N[C@@H](C)C(=O)C(=O)NCCCCc1ccccc1)C(C)C (Ac-AVFL[X1]-{NH(4-phenylbutyl)}) | Active | Active | Active | inactive | Dose-Dependent Effect | Dose-Dependent Effect | Active | Active | inactive | Active | inactive | Active | Dose-Dependent Effect
